Reference: ChEMBL document CHEMBL1141487, “Alpha,Beta-cyclic-beta-benzamido hydroxamic acids: Novel oxaspiro[4.4]nonane templates for the discovery of potent, selective, orally bioavailable inhibitors of tumor necrosis factor-alpha converting enzyme (TACE)” (Bioorg Med Chem Lett, 2008)

How the values were obtained:
[1] = Tmax in Sprague-Dawley rat at 5 mg/kg, po; assay type: ADME, organism-based; parameters: dose 5 mg/kg, route oral; details: in vivo
Method in brief: (§1)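 Sprague–Dawley rats dosed 5 mg/kg iv and 5 mg/kg orally as n-in-1 cassette. Plasma levels measured by LC/MS/MS.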

Mus musculus = species on record: Mus musculus; experiment: Inhibition of LPS-induced TNFalpha production in mouse endotoxemia model after 1 hr; assay type: functional
Method in brief: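 Mice given lipopolysaccharide together with graded oral gavage doses of inhibitor at t = 0 h. Animals euthanized 1 h post-dose and whole blood taken by cardiac puncture. TNF-α measured in plasma. ED50 calculated from the dose–response.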

[2] = Bioavailability in Sprague-Dawley rat at 5 mg/kg, po; assay type: ADME, organism-based; details: in vivo; method in brief: as §1
[3] = Half life in Sprague-Dawley rat at 5 mg/kg, iv; assay type: ADME, organism-based; parameters: dose 5 mg/kg, route intravenous; details: in vivo; method in brief: as §1
[4] = AUC in Sprague-Dawley rat at 5 mg/kg, po; assay type: ADME, organism-based; parameters: dose 5 mg/kg, route oral; details: plasma; method in brief: as §1
[5] = biological target: Matrix metalloproteinase-9 (Homo sapiens, UniProt P14780); experiment: Inhibition of MMP9
Sequence of Matrix metalloproteinase-9 (P14780 whole entry): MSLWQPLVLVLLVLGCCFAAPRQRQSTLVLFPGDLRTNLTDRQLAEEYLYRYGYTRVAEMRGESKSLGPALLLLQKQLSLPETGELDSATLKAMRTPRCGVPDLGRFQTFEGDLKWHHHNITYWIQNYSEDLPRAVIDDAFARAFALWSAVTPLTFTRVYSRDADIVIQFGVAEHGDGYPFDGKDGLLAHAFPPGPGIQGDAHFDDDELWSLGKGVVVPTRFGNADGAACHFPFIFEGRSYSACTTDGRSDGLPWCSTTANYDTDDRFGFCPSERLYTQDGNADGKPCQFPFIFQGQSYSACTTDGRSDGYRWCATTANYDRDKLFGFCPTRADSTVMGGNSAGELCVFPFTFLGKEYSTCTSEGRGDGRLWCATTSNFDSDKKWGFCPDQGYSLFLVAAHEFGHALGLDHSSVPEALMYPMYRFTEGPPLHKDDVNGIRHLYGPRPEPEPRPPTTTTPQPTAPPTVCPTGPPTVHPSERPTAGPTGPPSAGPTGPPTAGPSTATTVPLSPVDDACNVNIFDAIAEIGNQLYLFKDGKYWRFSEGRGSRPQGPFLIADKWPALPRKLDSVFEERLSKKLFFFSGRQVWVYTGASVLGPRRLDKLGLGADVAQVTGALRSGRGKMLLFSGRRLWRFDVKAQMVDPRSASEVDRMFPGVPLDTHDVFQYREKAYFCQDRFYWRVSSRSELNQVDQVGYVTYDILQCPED

[6] = Volume of distribution at steady state in Sprague-Dawley rat at 5 mg/kg, iv; assay type: ADME, organism-based; parameters: dose 5 mg/kg, route intravenous; details: in vivo, read-out: Vdss; method in brief: as §1
Blood = experiment: Inhibition of LPS-induced TNFalpha production in human whole blood; assay type: functional, tissue-based
[7] = Clearance in Sprague-Dawley rat at 5 mg/kg, iv; assay type: ADME, organism-based; parameters: dose 5 mg/kg, route intravenous; details: in vivo; method in brief: as §1
[8] = Half life in Sprague-Dawley rat at 5 mg/kg, po; assay type: ADME, organism-based; parameters: dose 5 mg/kg, route oral; details: in vivo; method in brief: as §1
[9] = Apparent permeability across human Caco-2 cells; assay type: ADME, cell-based
[10] = biological target: 72 kDa type IV collagenase (Homo sapiens, UniProt P08253); experiment: Inhibition of MMP2
Sequence of 72 kDa type IV collagenase (P08253 whole entry): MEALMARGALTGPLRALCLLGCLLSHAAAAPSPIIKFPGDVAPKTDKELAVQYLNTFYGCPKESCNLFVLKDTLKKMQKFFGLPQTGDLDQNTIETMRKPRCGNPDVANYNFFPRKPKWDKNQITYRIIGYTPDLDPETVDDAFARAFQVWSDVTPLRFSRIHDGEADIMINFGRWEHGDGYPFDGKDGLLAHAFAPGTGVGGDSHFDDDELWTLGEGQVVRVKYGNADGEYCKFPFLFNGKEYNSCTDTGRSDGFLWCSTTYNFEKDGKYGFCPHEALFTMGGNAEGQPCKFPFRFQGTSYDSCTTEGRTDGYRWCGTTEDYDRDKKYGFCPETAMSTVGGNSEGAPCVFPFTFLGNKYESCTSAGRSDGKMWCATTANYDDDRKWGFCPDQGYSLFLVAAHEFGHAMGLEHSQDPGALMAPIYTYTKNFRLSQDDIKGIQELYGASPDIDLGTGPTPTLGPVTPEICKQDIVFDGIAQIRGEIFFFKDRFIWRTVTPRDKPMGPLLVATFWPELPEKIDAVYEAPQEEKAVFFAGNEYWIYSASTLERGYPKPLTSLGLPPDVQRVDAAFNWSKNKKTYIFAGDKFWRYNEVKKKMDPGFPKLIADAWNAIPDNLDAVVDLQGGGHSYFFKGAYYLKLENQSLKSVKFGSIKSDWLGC

Interstitial collagenase = biological target: T1, Interstitial collagenase (Homo sapiens, UniProt P03956); experiment: Inhibition of MMP1
T1 sequence (P03956 whole entry): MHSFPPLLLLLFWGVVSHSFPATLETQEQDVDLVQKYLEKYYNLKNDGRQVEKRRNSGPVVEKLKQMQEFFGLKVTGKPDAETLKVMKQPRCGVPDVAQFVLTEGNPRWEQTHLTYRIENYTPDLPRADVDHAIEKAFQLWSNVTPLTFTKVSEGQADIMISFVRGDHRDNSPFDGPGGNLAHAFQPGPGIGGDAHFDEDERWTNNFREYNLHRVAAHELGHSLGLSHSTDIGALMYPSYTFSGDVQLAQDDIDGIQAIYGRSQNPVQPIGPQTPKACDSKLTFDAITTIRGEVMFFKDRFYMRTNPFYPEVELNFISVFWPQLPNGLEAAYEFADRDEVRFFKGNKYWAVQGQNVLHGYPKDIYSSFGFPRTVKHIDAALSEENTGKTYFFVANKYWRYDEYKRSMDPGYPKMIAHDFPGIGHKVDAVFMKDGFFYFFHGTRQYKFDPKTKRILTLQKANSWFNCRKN

[11] = Oral bioavailability in Beagle dog; assay type: ADME, organism-based, Canis lupus familiaris; details: in vivo
[12] = biological target: Disintegrin and metalloproteinase domain-containing protein 17 (Sus scrofa, UniProt O77636)
Sequence of Disintegrin and metalloproteinase domain-containing protein 17 (O77636 whole entry, the tested form may be a part): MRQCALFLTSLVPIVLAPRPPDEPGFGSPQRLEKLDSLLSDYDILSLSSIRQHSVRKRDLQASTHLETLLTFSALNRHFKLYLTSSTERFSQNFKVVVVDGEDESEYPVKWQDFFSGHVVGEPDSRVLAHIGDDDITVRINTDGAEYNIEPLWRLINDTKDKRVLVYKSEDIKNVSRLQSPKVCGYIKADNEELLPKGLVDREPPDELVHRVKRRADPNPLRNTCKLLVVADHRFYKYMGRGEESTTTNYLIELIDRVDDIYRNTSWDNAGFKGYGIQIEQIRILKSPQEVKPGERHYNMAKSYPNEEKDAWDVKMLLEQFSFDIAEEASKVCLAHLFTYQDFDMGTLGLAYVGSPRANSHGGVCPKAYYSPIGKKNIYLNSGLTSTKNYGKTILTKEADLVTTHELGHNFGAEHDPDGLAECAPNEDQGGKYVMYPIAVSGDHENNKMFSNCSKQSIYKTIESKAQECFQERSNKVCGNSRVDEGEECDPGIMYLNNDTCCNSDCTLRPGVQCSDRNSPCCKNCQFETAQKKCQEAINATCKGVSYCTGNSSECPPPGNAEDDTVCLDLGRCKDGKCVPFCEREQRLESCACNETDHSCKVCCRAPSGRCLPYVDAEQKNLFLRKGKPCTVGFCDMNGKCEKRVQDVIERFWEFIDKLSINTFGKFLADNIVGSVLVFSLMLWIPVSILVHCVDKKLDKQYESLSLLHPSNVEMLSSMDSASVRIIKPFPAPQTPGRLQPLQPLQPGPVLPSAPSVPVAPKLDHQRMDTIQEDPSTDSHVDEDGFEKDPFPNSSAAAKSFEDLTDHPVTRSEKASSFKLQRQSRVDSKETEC

[13] = AUC in Sprague-Dawley rat at 5 mg/kg, iv; assay type: ADME, organism-based; parameters: dose 5 mg/kg, route intravenous; details: plasma; method in brief: as §1

Row | Compound | Tmax [1] | ED50 (Mus musculus) | bioavailability [2] | half-life [3] | AUC [4] | Ki [5] | Vd [6] | IC50 (Blood) | clearance [7] | half-life [8] | Papp [9] | Ki [10] | Ki (Interstitial collagenase) | bioavailability [11] | IC50 [12] | AUC [13]
1 | Cc1cc(COc2ccc(C(=O)N[C@@H]3C[C@@]4(CCCO4)C[C@@H]3C(=O)NO)cc2)c2ccccc2n1 | 0.1 h | 1 mg/kg | 31% | 4.2 h | 3.93 µM·h | 1450 nM | 0.3 L/kg | 108 nM | 11.7 mL/min/kg | 1.3 h | 5.7 ×10⁻⁶ cm/s | 1360 nM | > 4950 nM | 68% | 1 nM | 12.6 µM·h
2 | Cc1cc(COc2ccc(C(=O)N[C@@H]3C[C@]4(CCCO4)C[C@@H]3C(=O)NO)cc2)c2ccccc2n1 | 0.25 h |  | 35% | 6.9 h | 3.85 µM·h | 1250 nM | 1.4 L/kg | 143 nM | 13.3 mL/min/kg | 1.9 h | 1.5 ×10⁻⁶ cm/s | 1920 nM | > 4950 nM |  | 1 nM | 10.9 µM·h
